Data from article PMC5934316 (Oncogene, 2018).
Read-outs that look alike come from different tables or passages of the source.

Experiments:
[1] = tested on: STAT3-dependent luciferase reporter; assay: STAT3-dependent luciferase reporter assay; type: cell-based, human; conditions: for STAT3-dependent luciferase expression: MDA-MB-231 cells, Figure 1B
Procedure, shortened: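 MDA-MB-231 cells stably carrying a STAT3-dependent luciferase reporter were treated with DMSO or test compound. Dose-response used graded concentrations; the time course used 2 μM for varying times. Luciferase activity was then measured with a commercial kit. Experiments were run at least three times.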

MTT survival assay = type: cell-based; conditions: human, MCF10A cells, IC50, cytotoxicity
MDA-MB-231 [2] = assay: MTT survival assay; type: cell-based; conditions: Homo sapiens, read-out: IC50, survival
Procedure, shortened: (§1)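 Breast cancer lines were cultured in DMEM + 10% FBS at 37 °C, 5% CO2. Cells were seeded at 3–4×10^3 per well in 96-well plates and treated with graded test-compound concentrations for 48 or 72 h. Viable cells were then measured by MTT. Experiments were run at least three times.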

[3] = tested on: STAT3 target genes, cyclin D1 and Bcl-xL; assay: Real-time RT-PCR and Western blot of STAT3 target genes in MDA-MB-231 cells; type: cell-based, human; conditions: mRNA by real-time RT-PCR and protein by Western blot
Procedure, shortened: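 MDA-MB-231 cells were treated with graded test-compound concentrations. Cyclin D1, Bcl-xL and STAT3 mRNAs were measured by SYBR Green real-time RT-PCR and quantified by 2ΔΔCt against GAPDH (n=3). For protein, cells were treated for 24 h, then analysed by SDS-PAGE/PVDF Western blot with HRP secondaries and ECL on film, using actin as loading control.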

recombinant STAT3 = assay: Pull-down assay with immobilized BMA097, purified recombinant STAT3 proteins; type: binding; conditions: silver staining
Procedure, shortened: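 Purified recombinant STAT3 deletion proteins were mixed with test compound immobilised on CNBr-activated Sepharose 4B, after milk blocking in Tris-HCl pH 8.0/KCl/NP-40 binding buffer. Pulled-down material was separated by SDS-PAGE and detected by silver staining or STAT3 Western blot.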

MDA-MB-231 [4] = assay: Annexin V-FITC/PI apoptosis assay; type: cell-based, human
Procedure, shortened: (§2)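 Cells grown in DMEM with 10% FBS at 37 °C, 5% CO2. Seeded at 3×10^5 cells/well in 6-well plates and exposed to test compound for 24 h. Stained with annexin V-FITC and propidium iodide and analysed by flow cytometry. Annexin V+/PI− plus double-positive cells were counted as apoptotic. Experiments were run at least three times.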

STAT3 [5] = target: T1, STAT3 (Homo sapiens, UniProt P40763); type: cell-based
Procedure, shortened: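 In MDA-MB-231 cells, constitutive pSTAT3 was assessed after graded doses for 24 h or 2 μM over time, with actin as loading control. For IL-6 induction, serum-starved cells were pretreated, then given IL-6. Localisation after 24 h used methanol/acetone-fixed, Triton-permeabilised cells stained for (p)STAT3 with Alexa555 secondary and DAPI (confocal), or fractionation with histone/actin markers. Dimers were resolved by non-denaturing PAGE and Western blot.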

MCF7 [6] = assay: Annexin V-FITC/PI apoptosis assay; type: cell-based, human
Procedure, shortened: as §2

[7] = tested on: MDA-MB-231 and MCF-7 cells; assay: JC-1 mitochondrial membrane potential assay; type: cell-based, human; conditions: JC-1, 24 hours, both cell lines
Procedure, shortened: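 MDA-MB-231 and MCF-7 cells were exposed to graded test-compound concentrations for 24 h. They were then stained with JC-1 (5 μg/mL) for 30 min at 37 °C, washed in PBS and analysed by flow cytometry. Δψm was taken as the ratio of red (aggregate) to green (monomer) fluorescence. Experiments were run at least three times.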

MDA-MB-468 = assay: MTT survival assay; type: cell-based; conditions: Homo sapiens, read-out: IC50, survival
Procedure, shortened: as §1

breast cancer cells = assay: MTT survival assay, summary over breast cancer cells; type: cell-based; conditions: Homo sapiens, 72 h, read-out: IC50 for breast cancer cells
Procedure, shortened: as §1

MCF7 [8] = assay: MTT survival assay; type: cell-based; conditions: Homo sapiens, read-out: IC50, survival
Procedure, shortened: as §1

STAT3 [9] = target: T1, STAT3; assay: Pull-down assay with immobilized BMA097, MDA-MB-231 cell lysate; type: binding
Procedure, shortened: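 Test compound was coupled to CNBr-activated Sepharose 4B and blocked with 10% milk in binding buffer (20 mM Tris-HCl pH 8.0, 150 mM KCl, 1 mM EDTA, 15% glycerol, 0.5% NP-40, 0.2 mM PMSF, protease inhibitors). Beads were mixed with MDA-MB-231 lysate. For competition, lysate was first incubated 30 min at 37 °C with DMSO, 400 μM free compound or an irrelevant compound. For elution, bound material was incubated 1 h with the same agents. Read-out was SDS-PAGE and STAT3 Western blot.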

MDA-MB-231 xenografts = assay: In-vivo efficacy, xenograft tumors; parameters: species or system mice
Procedure, shortened: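 Donor xenograft: 1×10^7 MDA-MB-231 cells injected s.c. into a 5-week-old female Balb/c nude mouse and grown 2 weeks. ~1.5-mm pieces were implanted s.c. in 4–6-week-old female nude mice. At ~100 mm3, five mice per group received vehicle, test compound or vincristine 0.6 mg/kg IP every 3 days for 18 days. Tumour volume was measured blinded every 3 days. IHC covered total/Tyr705-phosphorylated STAT3 and cleaved caspase 3.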

[10] = Body weight in xenograft study; type: in vivo, mice
Procedure, shortened: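 MDA-MB-231 tumour pieces (~1.5 mm) from a donor xenograft were implanted s.c. in the left flank of 4–6-week-old female Balb/c nude mice. At ~100 mm3, mice were randomised (5/group) to vehicle, 10 or 40 mg/kg test compound, or 0.6 mg/kg vincristine. Dosing was IP every 3 days for 18 days, with body weight recorded every 3 days.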

JAK2 = JAK2 (Homo sapiens, UniProt O60674); assay: Western blot of JAK2 Tyr1007/1008 phosphorylation in MDA-MB-231 cells; type: cell-based
Procedure, shortened: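 MDA-MB-231 cells were treated with test compound, and lysates were analysed by SDS-PAGE/PVDF Western blot. Blots were probed for total and Tyr1007/1008-phosphorylated JAK2, detected with HRP secondaries and ECL on film.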

T1 sequence (P40763 whole entry): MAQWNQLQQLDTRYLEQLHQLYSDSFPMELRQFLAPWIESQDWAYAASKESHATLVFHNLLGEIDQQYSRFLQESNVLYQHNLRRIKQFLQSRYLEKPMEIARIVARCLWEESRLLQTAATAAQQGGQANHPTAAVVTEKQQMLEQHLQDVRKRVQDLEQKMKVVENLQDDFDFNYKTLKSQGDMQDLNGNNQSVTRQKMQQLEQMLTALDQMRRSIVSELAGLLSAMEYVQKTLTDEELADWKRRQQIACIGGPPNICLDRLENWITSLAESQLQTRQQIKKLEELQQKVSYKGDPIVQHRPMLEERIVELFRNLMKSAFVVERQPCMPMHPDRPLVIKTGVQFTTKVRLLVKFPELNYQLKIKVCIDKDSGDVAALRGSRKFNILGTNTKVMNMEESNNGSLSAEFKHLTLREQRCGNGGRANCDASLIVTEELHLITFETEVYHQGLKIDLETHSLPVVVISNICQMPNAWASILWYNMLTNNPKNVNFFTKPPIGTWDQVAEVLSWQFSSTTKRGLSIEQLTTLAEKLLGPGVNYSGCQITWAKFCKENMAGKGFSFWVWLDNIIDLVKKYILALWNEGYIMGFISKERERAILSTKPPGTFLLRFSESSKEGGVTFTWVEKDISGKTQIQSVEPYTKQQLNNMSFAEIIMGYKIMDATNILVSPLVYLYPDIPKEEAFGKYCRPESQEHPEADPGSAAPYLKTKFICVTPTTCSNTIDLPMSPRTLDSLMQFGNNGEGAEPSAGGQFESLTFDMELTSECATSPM
Sequence of JAK2 (O60674 whole entry): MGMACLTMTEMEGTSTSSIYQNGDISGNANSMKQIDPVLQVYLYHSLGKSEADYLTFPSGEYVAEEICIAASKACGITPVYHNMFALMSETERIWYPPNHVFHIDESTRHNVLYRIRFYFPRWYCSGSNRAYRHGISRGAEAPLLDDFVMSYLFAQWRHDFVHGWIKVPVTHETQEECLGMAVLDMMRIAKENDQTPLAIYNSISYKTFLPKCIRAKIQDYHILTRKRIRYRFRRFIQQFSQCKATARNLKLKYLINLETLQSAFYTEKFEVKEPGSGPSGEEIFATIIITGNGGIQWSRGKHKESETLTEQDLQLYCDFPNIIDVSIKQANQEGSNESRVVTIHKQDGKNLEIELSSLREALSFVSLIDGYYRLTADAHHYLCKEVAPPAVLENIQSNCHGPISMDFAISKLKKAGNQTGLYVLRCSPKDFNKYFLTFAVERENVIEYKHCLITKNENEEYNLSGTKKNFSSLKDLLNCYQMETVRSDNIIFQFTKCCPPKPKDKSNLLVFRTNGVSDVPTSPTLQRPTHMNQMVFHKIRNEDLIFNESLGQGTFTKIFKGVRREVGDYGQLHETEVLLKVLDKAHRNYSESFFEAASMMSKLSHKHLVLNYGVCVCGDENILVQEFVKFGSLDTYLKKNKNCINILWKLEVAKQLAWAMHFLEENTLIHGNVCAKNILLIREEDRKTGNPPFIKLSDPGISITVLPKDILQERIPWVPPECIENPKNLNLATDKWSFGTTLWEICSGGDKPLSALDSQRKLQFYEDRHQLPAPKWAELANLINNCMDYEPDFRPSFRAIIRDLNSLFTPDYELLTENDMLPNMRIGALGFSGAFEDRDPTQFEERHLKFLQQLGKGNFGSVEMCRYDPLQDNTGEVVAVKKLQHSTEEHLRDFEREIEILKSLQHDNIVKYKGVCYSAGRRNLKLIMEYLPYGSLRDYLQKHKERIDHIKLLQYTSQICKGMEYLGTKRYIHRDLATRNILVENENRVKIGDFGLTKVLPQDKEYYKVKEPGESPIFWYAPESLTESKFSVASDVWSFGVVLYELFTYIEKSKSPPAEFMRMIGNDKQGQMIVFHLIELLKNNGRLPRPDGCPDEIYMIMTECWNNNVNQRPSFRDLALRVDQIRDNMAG

CCn1cc(C2=C(c3cn(CCC#N)c4ccccc34)C(=O)NC2=O)c2ccccc21 [BMA016, 2-(1-ethyl-1H-indol-3-yl)-3-[1-(2-cyanoethyl)-1H-indol-3-yl]maleimide]
STAT3-dependent luciferase expression [1]: significantly inhibited

CCn1cc(C2=C(c3cn(CCCC#N)c4ccccc34)C(=O)NC2=O)c2ccccc21 [BMA019, 2-(1-ethyl-1H-indol-3-yl)-3-[1-(3-cyanopropyl)-1H-indol-3-yl]maleimide]
STAT3-dependent luciferase expression [1]: significantly inhibited

CCn1cc(C2=C(c3cn(CCCCC#N)c4ccccc34)C(=O)N(CO)C2=O)c2ccccc21 [BMA088, N-hydroxymethyl-2-(1-ethyl-1H-indol-3-yl)-3-[1-(4-cyanobutyl)-1H-indol-3-yl] maleimide]
STAT3-dependent luciferase expression [1]: no inhibition

N#CCCCn1cc(C2=C(c3cn(CCCC#N)c4ccccc34)C(=O)NC2=O)c2ccccc21 [BMA097, 2,3-bis[1-(3-cyanopropyl)-1H-indol-3-yl]maleimide]
IC50 at 48 h (MTT survival assay; 48 hrs): 10.6 µM
IC50 at 72 h (MTT survival assay; 72 hrs): 6.5 µM
IC50 (MDA-MB-231 [2]; MDA-MB-231, 48 h): 3.6 µM
IC50 (MDA-MB-231 [2]; MDA-MB-231, 72 h): 0.9 µM
expression of STAT3 target genes, cyclin D1 and Bcl-xL [3]: inhibited
IC50 ([1]; Homo sapiens, MDA-MB-231, read-out: IC50, inhibition of STAT3-dependent luciferase expression): ~1.8 µM
STAT3-dependent luciferase expression [1]: significantly inhibited
t1/2, inhibition of STAT3-dependent luciferase expression ([1]; re-synthesized BMA097, time course at 2 μM): ~ 16 hrs
pull-down of recombinant STAT3 lacking the TAD domain (ΔTAD-C) (recombinant STAT3): successfully pulled down
pull-down of recombinant STAT3 with further deletion of the SH2 domain (ΔSH2-C) (recombinant STAT3): abolished the binding
total annexin V-positive cells (MDA-MB-231 [4]; 2 μM BMA097, 24 hrs): 51.9%
total annexin V-positive cells (MDA-MB-231 [4]; 4 μM BMA097, 24 hrs): 63.8%
level of total STAT3 (STAT3 [5]): little effect
phosphorylation of Ser727 of STAT3 (STAT3 [5]): did not affect
phosphorylation of Tyr705 of STAT3 (STAT3 [5]; constitutive, dose- and time-dependent): inhibits
nucleus-localized STAT3 (STAT3 [5]; immunofluorescence and fractionation, 24 hrs): disappeared
STAT3 dimerization (STAT3 [5]; non-denaturing PAGE, dose- and time-dependent): inhibited
IL-6-induced phosphorylation and activation of STAT3 (STAT3 [5]; serum-starved MDA-MB-231 cells): reduced
total annexin V-positive cells (MCF7 [6]; 2 μM BMA097, 24 hrs): 34.2%
total annexin V-positive cells (MCF7 [6]; 4 μM BMA097, 24 hrs): 48.1%
mitochondrial membrane potential (Δψm) [7]: induced Δψm loss
IC50 (MDA-MB-468; MDA-MB-468, 48 h): 4 µM
IC50 (MDA-MB-468; MDA-MB-468, 72 h): 1.8 µM
IC50 (breast cancer cells): 0.9 to 3.9 µM
IC50 (MCF7 [8]; MCF7, 48 h): 6.4 µM
IC50 (MCF7 [8]; MCF7, 72 h): 3.9 µM
STAT3 pull-down by BMA097-conjugated Sepharose (STAT3 [9]; lysate of MDA-MB-231 cells): successfully pulled down STAT3
competition of STAT3 pulldown by excess free BMA097 (STAT3 [9]; lysate pre-treated with 400 μM BMA097): completely inhibited
growth and final weight of MDA-MB-231 xenograft tumors (MDA-MB-231 xenografts; 10 mg/kg IP every 3 days for 18 days): significantly reduced
growth and final weight of MDA-MB-231 xenograft tumors (MDA-MB-231 xenografts; 40 mg/kg IP every 3 days for 18 days): significantly reduced
caspase 3 cleavage in xenograft tumors (MDA-MB-231 xenografts; IHC staining): induced
phosphorylated STAT3 in xenograft tumors (MDA-MB-231 xenografts; IHC staining, vs vehicle control): reduced level
weight loss and apparent phenotypic changes in the mouse model ([10]; 40 mg/kg): lack of weight loss
body weight reduction between the control and treatment groups ([10]; 10 and 40 mg/kg IP): no significant differences
level of total JAK2 (JAK2): no effect
JAK2 phosphorylation/activation (JAK2; Tyr1007/1008): does not inhibit

N#CCCCCn1cc(C2=C(c3cn(CCCCC#N)c4ccccc34)C(=O)NC2=O)c2ccccc21 [BMA100, 2,3-bis[1-(4-cyanobutyl)-1H-indol-3-yl] maleimide]
STAT3-dependent luciferase expression [1]: significantly inhibited

N-hydroxy-2-(1-ethyl-1H-indol-3-yl)-3-(1-hydroxy-1H-indol-3-yl)maleimide [BMA127]
STAT3-dependent luciferase expression [1]: least inhibition
